What was measured:
[1] = molecular target: T1, Serine/threonine-protein kinase BRSK2 (Homo sapiens) (UniProt Q8IWQ3); assay: Inhibition of BRSK2 assessed as residual activity at 10 uM by Cherenkov counting relative to control in presence of 50 uM ATP
T1 sequence (whole entry): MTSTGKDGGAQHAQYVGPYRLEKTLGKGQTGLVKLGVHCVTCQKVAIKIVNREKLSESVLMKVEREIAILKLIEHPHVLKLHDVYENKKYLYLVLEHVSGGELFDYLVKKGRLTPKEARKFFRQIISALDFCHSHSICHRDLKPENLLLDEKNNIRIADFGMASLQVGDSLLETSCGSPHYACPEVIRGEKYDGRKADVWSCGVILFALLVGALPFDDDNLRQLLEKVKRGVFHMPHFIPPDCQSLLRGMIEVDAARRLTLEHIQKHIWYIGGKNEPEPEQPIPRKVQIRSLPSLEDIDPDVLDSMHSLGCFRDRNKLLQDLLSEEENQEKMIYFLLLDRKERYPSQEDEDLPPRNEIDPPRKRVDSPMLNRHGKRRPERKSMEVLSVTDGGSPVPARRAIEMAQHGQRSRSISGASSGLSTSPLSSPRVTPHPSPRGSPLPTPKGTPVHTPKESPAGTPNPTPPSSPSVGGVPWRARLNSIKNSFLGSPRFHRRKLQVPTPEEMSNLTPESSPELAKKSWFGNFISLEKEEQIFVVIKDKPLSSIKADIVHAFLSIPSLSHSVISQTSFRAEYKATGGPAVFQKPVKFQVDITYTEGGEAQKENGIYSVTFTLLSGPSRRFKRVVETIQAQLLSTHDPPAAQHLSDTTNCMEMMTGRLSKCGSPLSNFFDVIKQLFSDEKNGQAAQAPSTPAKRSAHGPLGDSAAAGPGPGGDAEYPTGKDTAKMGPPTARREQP
Method in brief: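 Single-point profiling at 10 µM in a panel of 78 protein kinases. Kinase activity is expressed as a percentage relative to control assays without compound.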

[2] = molecular target: Ribosomal protein S6 kinase alpha-3 (Homo sapiens) (UniProt P51812); assay: Inhibition of RSK2 assessed as residual activity at 10 uM by Cherenkov counting relative to control in presence of 50 uM ATP
Method in brief: (§1)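 Single-concentration profiling at 10 μM in a 78-kinase panel. Kinase activity is expressed as a percentage of control assays run without compound.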

[3] = molecular target: Tyrosine-protein kinase Yes (Homo sapiens) (UniProt P07947); assay: Inhibition of YES1 assessed as residual activity at 10 uM by Cherenkov counting relative to control in presence of 20 uM ATP; method in brief: as §1
[4] = molecular target: RAC-alpha serine/threonine-protein kinase (Homo sapiens) (UniProt P31749); assay: Inhibition of PKBalpha assessed as residual activity at 0.1 uM by Cherenkov counting relative to control in presence of 5 uM ATP
Method in brief: (§2)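 Single-concentration screen at 0.1 μM in a 76-kinase panel. ATP for each kinase was set near its Km for ATP. Residual activity is given as a percentage of control assays without compound, mean of n = 3 ± SD.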

[5] = molecular target: T2, Dual specificity tyrosine-phosphorylation-regulated kinase 3 (Homo sapiens) (UniProt O43781); assay: Inhibition of DYRK3 assessed as residual activity at 0.1 uM by Cherenkov counting relative to control in presence of 5 uM ATP
T2 sequence (whole entry): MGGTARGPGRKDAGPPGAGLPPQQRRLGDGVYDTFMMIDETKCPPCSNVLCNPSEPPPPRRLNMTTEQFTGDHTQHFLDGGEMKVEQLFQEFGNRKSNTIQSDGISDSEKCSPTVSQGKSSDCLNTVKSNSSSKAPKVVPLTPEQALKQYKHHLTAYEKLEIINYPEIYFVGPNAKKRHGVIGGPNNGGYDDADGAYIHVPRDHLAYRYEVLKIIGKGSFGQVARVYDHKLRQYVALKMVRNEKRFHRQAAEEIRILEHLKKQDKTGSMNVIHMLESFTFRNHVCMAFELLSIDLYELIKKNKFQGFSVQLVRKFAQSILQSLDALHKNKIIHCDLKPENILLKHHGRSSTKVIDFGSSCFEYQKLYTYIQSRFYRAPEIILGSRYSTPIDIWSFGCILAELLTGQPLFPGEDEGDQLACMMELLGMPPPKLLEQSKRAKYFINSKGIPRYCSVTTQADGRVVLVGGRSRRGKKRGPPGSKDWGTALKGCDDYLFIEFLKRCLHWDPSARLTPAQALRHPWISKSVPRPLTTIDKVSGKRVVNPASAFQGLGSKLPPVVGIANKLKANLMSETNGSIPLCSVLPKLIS
Method in brief: (§3)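 Single-concentration screen at 0.1 µM across a panel of 76 protein kinases. Each kinase was run at an ATP concentration approximating its ATP Km. Results are % mean residual activity versus control assays without compound (n = 3 ± SD).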

[6] = molecular target: Calcium/calmodulin-dependent protein kinase type 1 (Homo sapiens) (UniProt Q14012); assay: Inhibition of CAMK1 assessed as residual activity at 0.1 uM by Cherenkov counting relative to control in presence of 50 uM ATP; method in brief: as §3
[7] = molecular target: Tyrosine-protein kinase Yes (Homo sapiens) (UniProt P07947); assay: Inhibition of YES1 assessed as residual activity at 0.1 uM by Cherenkov counting relative to control in presence of 20 uM ATP; method in brief: as §2
[8] = molecular target: Myosin light chain kinase, smooth muscle (Homo sapiens) (UniProt Q15746); assay: Inhibition of smooth muscle MLCK assessed as residual activity at 0.1 uM by Cherenkov counting relative to control in presence of 50 uM ATP; method in brief: as §2
[9] = molecular target: Cyclin-dependent kinase 2/cyclin A (Homo sapiens) (UniProt P24941+P20248+P78396); assay: Inhibition of CDK2/cyclin A assessed as residual activity at 0.1 uM by Cherenkov counting relative to control in presence of 20 uM ATP; type: protein-complex assay; method in brief: as §3
[10] = molecular target: Tyrosine-protein kinase Lck (Homo sapiens) (UniProt P06239); assay: Inhibition of Lck assessed as residual activity at 0.1 uM by Cherenkov counting relative to control in presence of 50 uM ATP
Method in brief: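 Single-concentration selectivity screen at 0.1 μM against a panel of 76 protein kinases. Each kinase was run at an ATP level approximating its Km for ATP. Output is mean residual activity as % of the control assay without compound, n = 3 ± SD.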

Sequence of Tyrosine-protein kinase Yes (Homo sapiens) (P07947 2-543 limits assumed): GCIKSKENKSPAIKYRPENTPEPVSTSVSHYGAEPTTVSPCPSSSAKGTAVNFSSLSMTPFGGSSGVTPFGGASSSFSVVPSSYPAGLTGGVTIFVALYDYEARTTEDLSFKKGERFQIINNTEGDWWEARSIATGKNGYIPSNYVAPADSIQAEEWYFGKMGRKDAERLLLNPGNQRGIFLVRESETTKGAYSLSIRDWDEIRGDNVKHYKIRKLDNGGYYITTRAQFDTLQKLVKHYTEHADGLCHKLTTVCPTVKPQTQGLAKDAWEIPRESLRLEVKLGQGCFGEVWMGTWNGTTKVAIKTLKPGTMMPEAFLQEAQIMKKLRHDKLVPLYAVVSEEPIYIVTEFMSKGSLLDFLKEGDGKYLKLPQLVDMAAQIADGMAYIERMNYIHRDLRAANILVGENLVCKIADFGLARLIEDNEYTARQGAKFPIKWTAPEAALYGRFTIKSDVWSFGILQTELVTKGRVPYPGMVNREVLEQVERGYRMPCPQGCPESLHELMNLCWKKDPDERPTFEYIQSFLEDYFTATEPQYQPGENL
Sequence of Ribosomal protein S6 kinase alpha-3 (Homo sapiens) (P51812 whole entry): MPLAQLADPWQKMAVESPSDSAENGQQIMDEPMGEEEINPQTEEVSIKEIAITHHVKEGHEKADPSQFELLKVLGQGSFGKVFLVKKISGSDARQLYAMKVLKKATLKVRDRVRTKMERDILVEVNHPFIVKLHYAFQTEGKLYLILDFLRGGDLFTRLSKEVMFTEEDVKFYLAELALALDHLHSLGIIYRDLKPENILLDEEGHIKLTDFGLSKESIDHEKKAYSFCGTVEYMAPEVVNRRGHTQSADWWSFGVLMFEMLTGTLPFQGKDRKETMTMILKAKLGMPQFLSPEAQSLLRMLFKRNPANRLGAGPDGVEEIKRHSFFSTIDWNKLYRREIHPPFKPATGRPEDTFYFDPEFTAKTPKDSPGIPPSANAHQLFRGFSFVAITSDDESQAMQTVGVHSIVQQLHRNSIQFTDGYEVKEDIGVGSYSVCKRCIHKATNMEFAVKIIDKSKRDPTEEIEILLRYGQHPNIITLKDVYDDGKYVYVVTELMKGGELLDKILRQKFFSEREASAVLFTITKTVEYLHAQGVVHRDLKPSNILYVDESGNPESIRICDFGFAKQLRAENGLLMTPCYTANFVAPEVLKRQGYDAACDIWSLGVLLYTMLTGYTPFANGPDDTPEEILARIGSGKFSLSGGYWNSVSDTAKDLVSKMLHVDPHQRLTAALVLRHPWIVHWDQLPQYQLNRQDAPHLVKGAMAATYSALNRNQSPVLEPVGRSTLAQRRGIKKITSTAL
Sequence of Calcium/calmodulin-dependent protein kinase type 1 (Homo sapiens) (Q14012 whole entry, looked up): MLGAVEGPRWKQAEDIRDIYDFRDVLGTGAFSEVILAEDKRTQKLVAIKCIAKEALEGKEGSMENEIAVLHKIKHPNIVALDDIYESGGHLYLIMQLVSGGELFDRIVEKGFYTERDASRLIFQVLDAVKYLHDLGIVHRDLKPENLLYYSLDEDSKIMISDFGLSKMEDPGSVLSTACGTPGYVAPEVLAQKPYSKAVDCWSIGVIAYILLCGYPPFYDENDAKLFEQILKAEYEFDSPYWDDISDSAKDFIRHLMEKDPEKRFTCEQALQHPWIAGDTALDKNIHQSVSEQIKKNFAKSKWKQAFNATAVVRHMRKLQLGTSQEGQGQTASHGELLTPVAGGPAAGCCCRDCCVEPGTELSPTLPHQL
Sequence of Myosin light chain kinase, smooth muscle (Homo sapiens) (Q15746 whole entry): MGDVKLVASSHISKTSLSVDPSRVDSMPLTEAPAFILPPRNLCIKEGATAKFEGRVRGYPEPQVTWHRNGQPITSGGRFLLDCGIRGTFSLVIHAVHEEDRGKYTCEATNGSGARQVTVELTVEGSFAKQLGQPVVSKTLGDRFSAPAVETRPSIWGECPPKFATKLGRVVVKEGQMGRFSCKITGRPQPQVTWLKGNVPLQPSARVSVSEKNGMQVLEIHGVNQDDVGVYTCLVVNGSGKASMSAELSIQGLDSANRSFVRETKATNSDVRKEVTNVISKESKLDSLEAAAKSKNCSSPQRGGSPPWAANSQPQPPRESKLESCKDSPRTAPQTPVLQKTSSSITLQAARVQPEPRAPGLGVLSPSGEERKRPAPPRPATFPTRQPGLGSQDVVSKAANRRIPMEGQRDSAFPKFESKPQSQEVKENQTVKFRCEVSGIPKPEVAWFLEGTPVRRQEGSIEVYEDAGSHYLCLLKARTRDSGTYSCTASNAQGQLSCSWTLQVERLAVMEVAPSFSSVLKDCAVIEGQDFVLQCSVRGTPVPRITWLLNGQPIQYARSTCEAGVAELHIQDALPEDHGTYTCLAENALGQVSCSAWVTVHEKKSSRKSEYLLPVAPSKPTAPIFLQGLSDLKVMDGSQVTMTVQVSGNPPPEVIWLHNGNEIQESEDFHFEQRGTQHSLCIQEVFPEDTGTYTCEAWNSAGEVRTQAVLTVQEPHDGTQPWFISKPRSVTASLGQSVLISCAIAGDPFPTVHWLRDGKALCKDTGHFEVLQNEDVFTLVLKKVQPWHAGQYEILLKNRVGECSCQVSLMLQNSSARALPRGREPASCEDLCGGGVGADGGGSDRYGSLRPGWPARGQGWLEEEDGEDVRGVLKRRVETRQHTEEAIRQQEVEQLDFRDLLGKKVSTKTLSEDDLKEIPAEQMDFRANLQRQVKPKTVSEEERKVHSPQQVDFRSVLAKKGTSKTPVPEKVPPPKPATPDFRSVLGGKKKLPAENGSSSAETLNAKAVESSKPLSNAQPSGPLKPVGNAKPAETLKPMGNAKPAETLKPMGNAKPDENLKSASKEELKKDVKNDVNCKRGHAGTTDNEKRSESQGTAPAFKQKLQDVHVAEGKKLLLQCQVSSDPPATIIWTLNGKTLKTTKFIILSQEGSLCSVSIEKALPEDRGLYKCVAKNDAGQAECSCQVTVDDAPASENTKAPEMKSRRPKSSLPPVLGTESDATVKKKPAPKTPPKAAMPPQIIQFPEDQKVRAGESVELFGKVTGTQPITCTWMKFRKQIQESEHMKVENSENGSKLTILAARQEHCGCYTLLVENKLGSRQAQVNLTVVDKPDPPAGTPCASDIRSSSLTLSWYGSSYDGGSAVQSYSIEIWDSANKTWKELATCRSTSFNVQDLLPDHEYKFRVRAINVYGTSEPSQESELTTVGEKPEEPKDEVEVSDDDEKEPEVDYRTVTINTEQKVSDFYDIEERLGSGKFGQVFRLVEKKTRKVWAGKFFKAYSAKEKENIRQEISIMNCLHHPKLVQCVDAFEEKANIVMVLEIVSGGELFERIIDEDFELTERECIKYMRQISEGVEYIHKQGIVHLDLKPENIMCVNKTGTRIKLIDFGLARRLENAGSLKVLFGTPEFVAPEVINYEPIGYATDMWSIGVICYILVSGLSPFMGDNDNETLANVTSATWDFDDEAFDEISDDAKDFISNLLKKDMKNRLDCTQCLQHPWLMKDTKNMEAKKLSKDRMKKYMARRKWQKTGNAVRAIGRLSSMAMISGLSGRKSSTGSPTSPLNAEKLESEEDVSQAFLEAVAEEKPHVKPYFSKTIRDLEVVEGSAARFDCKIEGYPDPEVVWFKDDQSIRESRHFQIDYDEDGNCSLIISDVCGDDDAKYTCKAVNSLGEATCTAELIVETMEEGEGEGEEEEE
Sequence of Tyrosine-protein kinase Lck (Homo sapiens) (P06239 2-509 limits assumed): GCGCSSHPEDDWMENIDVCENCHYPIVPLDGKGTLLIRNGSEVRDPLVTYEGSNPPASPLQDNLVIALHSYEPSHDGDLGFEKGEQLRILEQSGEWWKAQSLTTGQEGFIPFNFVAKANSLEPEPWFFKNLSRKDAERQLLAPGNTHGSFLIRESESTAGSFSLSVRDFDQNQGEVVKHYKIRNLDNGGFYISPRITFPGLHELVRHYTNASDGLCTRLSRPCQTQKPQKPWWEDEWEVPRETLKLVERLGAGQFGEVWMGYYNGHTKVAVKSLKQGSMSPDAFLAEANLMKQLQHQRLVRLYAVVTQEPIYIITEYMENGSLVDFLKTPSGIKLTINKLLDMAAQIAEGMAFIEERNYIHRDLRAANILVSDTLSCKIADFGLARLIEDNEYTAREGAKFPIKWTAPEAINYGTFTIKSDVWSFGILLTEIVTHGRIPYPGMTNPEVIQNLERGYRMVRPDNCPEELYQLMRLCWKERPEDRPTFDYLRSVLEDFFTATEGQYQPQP
Sequence of RAC-alpha serine/threonine-protein kinase (Homo sapiens) (P31749 whole entry): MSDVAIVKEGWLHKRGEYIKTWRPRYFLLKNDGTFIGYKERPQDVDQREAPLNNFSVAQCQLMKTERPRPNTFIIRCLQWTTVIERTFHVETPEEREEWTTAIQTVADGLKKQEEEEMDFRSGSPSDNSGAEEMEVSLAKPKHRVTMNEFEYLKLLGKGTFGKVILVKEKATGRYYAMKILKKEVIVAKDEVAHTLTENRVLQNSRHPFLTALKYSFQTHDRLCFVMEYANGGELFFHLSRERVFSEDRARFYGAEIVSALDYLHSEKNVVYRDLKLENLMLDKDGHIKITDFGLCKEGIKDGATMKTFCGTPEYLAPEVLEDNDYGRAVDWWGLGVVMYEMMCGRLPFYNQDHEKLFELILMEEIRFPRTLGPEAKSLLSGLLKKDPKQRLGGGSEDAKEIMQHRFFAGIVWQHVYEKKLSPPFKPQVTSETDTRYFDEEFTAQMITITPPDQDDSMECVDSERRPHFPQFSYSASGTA

| Activity [1] [%] | Activity [2] [%] | Activity [3] [%] | Activity [4] [%] | Activity [5] [%] | Activity [6] [%] | Activity [7] [%] | Activity [8] [%] | Activity [9] [%] | Activity [10] [%] | SMILES |
| --- | --- | --- | --- | --- | --- | --- | --- | --- | --- | --- |
| 87 | 113 | 82 |  |  |  |  |  |  |  | CC(C)c1onc(-c2ccc(F)cc2)c1-c1ccncc1 |
| 93 | 120 | 101 |  |  |  |  |  |  |  | CC(C)c1noc(-c2ccc(F)cc2)c1-c1ccncc1 |
|  |  |  | 105 | 104 | 92 | 24 | 82 | 112 | 50 | COc1ccc(/C=C/C(=O)Nc2cc(-c3[nH]c(SC)nc3-c3ccc(F)cc3)ccn2)c(OC)c1 |
|  |  |  | 105 | 90 | 98 | 14 | 93 | 115 | 74 | COc1ccc(/C=C/C(=O)Nc2cc(-c3[nH]c([S+](C)[O-])nc3-c3ccc(F)cc3)ccn2)c(OC)c1 (stereo not given) |

Reference: ChEMBL document CHEMBL1155278, “3,4-Diaryl-isoxazoles and -imidazoles as potent dual inhibitors of p38alpha mitogen activated protein kinase and casein kinase 1delta” (J Med Chem, 2009)
